Laboratory results: ChEMBL document CHEMBL1142126, “Triterpenoid pyrazines and benzopyrazines with cytotoxic activity” (J Nat Prod, 2007)
pIC50: −log10 of the molar value.

Assays:
[1] = system: PC-3; assay: Cytotoxicity against human PC3 cells after 72 hrs by MTT assay; assay type: cell-based; details: PC-3, 72 h
Outline: (§1)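 Cells seeded at 2500-30 000 per well depending on growth characteristics, preincubated 24 h at 37 °C, 5% CO2. Compounds dissolved in 10% DMSO, added as four-fold dilutions, quadruplicate. 72 h exposure at 37 °C, 5% CO2, 100% humidity. MTT added for 1-4 h, formazan dissolved in 10% aqueous SDS (pH 5.5) overnight at 37 °C, OD 540 nm. Survival relative to control wells; TCS50 taken from dose-response curves.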

[2] = system: CCRF-CEM; assay: Cytotoxicity against human CEM cells after 72 hrs by MTT assay; assay type: cell-based; outline: as §1
[3] = system: K562; assay: Cytotoxicity against human K562 cells after 72 hrs by MTT assay; assay type: cell-based; details: K562, 72 h; outline: as §1
[4] = system: A549; assay: Cytotoxicity against human A549 cells after 72 hrs by MTT assay; assay type: cell-based; details: A549, 72 h; outline: as §1
[5] = Cytotoxicity against human Pgp-positive multidrug-resistant K562-tax cells after 72 hrs by MTT assay; assay type: ADME, cell-based; outline: as §1
[6] = system: HT-29; assay: Cytotoxicity against human HT29 cells after 72 hrs by MTT assay; assay type: cell-based; details: HT-29, 72 h; outline: as §1
[7] = system: SK-MEL-2; assay: Cytotoxicity against human SK-MEL-2 cells after 72 hrs by MTT assay; assay type: cell-based; details: SK-MEL-2, 72 h
Outline: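 Cells seeded at 2500–30 000/well by growth characteristics, preincubated 24 h at 37 °C, 5% CO2; four-fold dilutions of compound (dissolved in 10% DMSO) added, 72 h exposure at 37 °C, 5% CO2, 100% humidity; quadruplicate. MTT 1–4 h, formazan dissolved in 10% SDS (pH 5.5) overnight, OD 540 nm; survival vs control wells, TCS50 from dose–response curves.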

[8] = Cytotoxicity against human U87-Mg cells after 72 hrs by MTT assay; assay type: cell-based, U-87MG ATCC; details: U-87 MG; outline: as §1
[9] = system: CCRF-CEM; assay: Cytotoxicity against daunorubicin-resistant CEM-DNR-bulk cells after 72 hrs by MTT assay; assay type: cell-based; details: Homo sapiens; outline: as §1
[10] = Cytotoxicity against B2-4 cells after 72 hrs by MTT assay; assay type: cell-based; details: Homo sapiens, B2-4, 72 h; outline: as §1

Compound	pIC50 [1]	pIC50 [2]	pIC50 [3]	pIC50 [4]	pIC50 [5]	pIC50 [6]	other results
C=C(C)[C@@H]1CC[C@]2(C(=O)OCOC(C)=O)CC[C@]3(C)[C@H](CC[C@@H]4[C@@]5(C)Cc6nccnc6C(C)(C)[C@@H]5CC[C@]43C)[C@@H]12	4.46	4.92	5.70	6.00	4.46	4.11	pIC50 [7]: 4.16
COC(=O)[C@@]12CC[C@]3(C)[C@@H](CC[C@@H]4[C@@]5(C)CCC(OC(C)=O)C(C)(C)[C@@H]5CC[C@]43C)C1=C(C(C)C)c1nccnc12 (some centres not stated)		3.60					
C=C(C)[C@@H]1CC[C@]2(C(=O)OC)CC[C@]3(C)[C@H](CC[C@@H]4[C@@]5(C)CCC(=O)C(C)(C)[C@@H]5CC[C@]43C)[C@@H]12 [METHYL BETULONATE]		3.60					
C=C(C)[C@@H]1CC[C@]2(CO)CC[C@]3(C)[C@H](CC[C@@H]4[C@@]5(C)Cc6nccnc6C(C)(C)[C@@H]5CC[C@]43C)[C@@H]12		4.00					
C=C(C)[C@@H]1CC[C@]2(C(=O)OC)CC[C@]3(C)[C@H](CC[C@@H]4[C@@]5(C)Cc6nccnc6C(C)(C)[C@@H]5CC[C@]43C)[C@@H]12		3.60					
CC(=O)OC[C@@]12CC[C@]3(C)[C@@H](CC[C@@H]4[C@@]5(C)CCC(OC(C)=O)C(C)(C)[C@@H]5CC[C@]43C)C1=C(C(C)C)c1nc3ccccc3nc12 (some centres not stated)	3.63	3.97	4.15	4.00	3.63	3.64	pIC50 [7]: 3.64
CC(C)[C@@H]1CC[C@]2(C(=O)O)CC[C@]3(C)C(CCC4[C@@]5(C)CC[C@H](O)C(C)(C)C5CC[C@]43C)C12 (some centres not stated) [DIHYDROBETULINIC ACID]		5.15					
COC(=O)[C@]12CC[C@@H](C(C)C)[C@@H]1[C@H]1CC[C@@H]3[C@@]4(C)Cc5nccnc5C(C)(C)[C@@H]4CC[C@@]3(C)[C@]1(C)CC2	3.64	3.82	3.70	3.66	4.04	3.79	pIC50 [8]: 3.64; pIC50 [9]: 3.63; pIC50 [10]: 4.03
C=C(C)[C@@H]1CC[C@]2(C(=O)O)CC[C@]3(C)[C@H](CC[C@@H]4[C@@]5(C)Cc6nc7ccccc7nc6C(C)(C)[C@@H]5CC[C@]43C)[C@@H]12	4.19	4.38	4.07	4.32	3.93	4.02	pIC50 [7]: 3.72
CC1(C)CC[C@]23CC[C@]4(C)[C@H](CC[C@@H]5[C@@]6(C)CC[C@H](O)C(C)(C)[C@@H]6CC[C@]54C)[C@H]2[C@H]1OC3 [ALLOBETULIN]		3.60					
COC(=O)[C@@]12CC[C@]3(C)[C@H](CC[C@@H]4[C@@]5(C)CC[C@H](OC(C)=O)C(C)(C)[C@@H]5CC[C@]43C)C1=C(C(C)C)C(=O)C2=O	4.85	4.80	5.22	4.89	5.05	5.15	pIC50 [8]: 4.13; pIC50 [7]: 4.85; pIC50 [9]: 5.30
CC1(C)CC[C@]23CC[C@]4(C)[C@H](CC[C@@H]5[C@@]6(C)Cc7nc8ccccc8nc7C(C)(C)[C@@H]6CC[C@]54C)[C@H]2[C@H]1OC3		3.60					
C=C(C)[C@@H]1CC[C@]2(C(=O)OCOC(=O)C(C)(C)C)CC[C@]3(C)[C@H](CC[C@@H]4[C@@]5(C)Cc6nccnc6C(C)(C)[C@@H]5CC[C@]43C)[C@@H]12	3.60	3.63	4.00	4.29	3.83	3.60	pIC50 [7]: 3.60
CC(=O)OC[C@@]12CC[C@]3(C)[C@H](CC[C@@H]4[C@@]5(C)CC[C@H](OC(C)=O)C(C)(C)[C@@H]5CC[C@]43C)C1=C(C(C)C)C(=O)C2=O	3.68	3.60	3.60	3.99	3.60	3.60	pIC50 [7]: 3.77
C=C(C)[C@@H]1CC[C@]2(C(=O)O)CC[C@]3(C)[C@H](CC[C@@H]4[C@@]5(C)CCC(=O)C(C)(C)[C@@H]5CC[C@]43C)[C@@H]12 [BETUNOLIC ACID]	4.82	4.70	5.22	4.82	4.77	4.77	pIC50 [8]: 3.80; pIC50 [7]: 4.59
C=C(C)[C@@H]1CC[C@]2(C(=O)OC)CC[C@]3(C)[C@H](CC[C@@H]4[C@@]5(C)Cc6nc7ccccc7nc6C(C)(C)[C@@H]5CC[C@]43C)[C@@H]12	3.60	3.60	3.61	3.60	3.60	3.60	pIC50 [8]: 3.60; pIC50 [9]: 3.60; pIC50 [10]: 4.33
C=C(C)[C@@H]1CC[C@]2(CO)CC[C@]3(C)[C@H](CC[C@@H]4[C@@]5(C)Cc6nc7ccccc7nc6C(C)(C)[C@@H]5CC[C@]43C)[C@@H]12		3.75					

Compound	pIC50 [1]	pIC50 [2]	pIC50 [3]	pIC50 [4]	pIC50 [5]	pIC50 [6]	other results
CC(=O)OC[C@@]12CC[C@]3(C)[C@H](CC[C@@H]4[C@@]5(C)CCC(OC(C)=O)C(C)(C)[C@@H]5CC[C@]43C)C1=C(C(C)C)c1nccnc12 (some centres not stated)		3.67					
C=C(C)[C@@H]1CC[C@]2(C(=O)O)CC[C@]3(C)[C@H](CC[C@@H]4[C@@]5(C)CC[C@H](O)C(C)(C)[C@@H]5CC[C@]43C)[C@@H]12 [BETULINIC ACID]		4.52					
CC(C)[C@@H]1CC[C@]2(CO)CC[C@]3(C)[C@H](CC[C@@H]4[C@@]5(C)Cc6nc7ccccc7nc6C(C)(C)[C@@H]5CC[C@]43C)[C@@H]12		4.46					
COC(=O)[C@@]12CC[C@]3(C)[C@H](CC[C@@H]4[C@@]5(C)CCC(OC(C)=O)C(C)(C)[C@@H]5CC[C@]43C)C1=C(C(C)C)c1nc3ccccc3nc12 (some centres not stated)		3.72					
CC(C)[C@@H]1CC[C@]2(C(=O)O)CC[C@]3(C)[C@H](CC[C@@H]4[C@@]5(C)Cc6nc7ccccc7nc6C(C)(C)[C@@H]5CC[C@]43C)[C@@H]12	3.99	3.91	3.95	3.91	3.93	3.91	pIC50 [8]: 3.83; pIC50 [9]: 3.70; pIC50 [10]: 4.00
CC(=O)OC1CC[C@]2(C)[C@H]3CC[C@H]4C5=C(CC[C@@]4(C)[C@]3(C)CC[C@H]2C1(C)C)c1nccnc1[C@H]5C(C)C (some centres not stated)		3.61					
CC(C)[C@@H]1CC[C@]2(CO)CC[C@]3(C)[C@H](CC[C@@H]4[C@@]5(C)Cc6nccnc6C(C)(C)[C@@H]5CC[C@]43C)[C@@H]12		4.13					
CC(C)C1=C2CC[C@]3(C)[C@H](CC[C@H]4C5[C@H]6O[C@@]5(CCC6(C)C)CC[C@]43C)[C@@]2(C)c2nccnc21 (some centres not stated)		3.60					
CC(C)C1=C2CC[C@]3(C)[C@H](CC[C@@H]4[C@H]5[C@H]6O[C@@]5(CCC6(C)C)CC[C@]43C)[C@@]2(C)c2nc3ccccc3nc21		3.60					
CC(C)[C@@H]1CC[C@]2(C(=O)O)CC[C@]3(C)[C@H](CC[C@@H]4[C@@]5(C)CCC(=O)C(C)(C)[C@@H]5CC[C@]43C)[C@@H]12 [DIHYDROBETULONIC ACID]		5.70					
COC(=O)[C@]12CC[C@@H](C(C)C)[C@@H]1[C@H]1CC[C@@H]3[C@@]4(C)Cc5nc6ccccc6nc5C(C)(C)[C@@H]4CC[C@@]3(C)[C@]1(C)CC2		3.60					
COC(=O)[C@]12CC[C@@H](C(C)C)[C@@H]1[C@H]1CC[C@@H]3[C@@]4(C)CCC(=O)C(C)(C)[C@@H]4CC[C@@]3(C)[C@]1(C)CC2 [METHYL DIHYDROBETULONATE]		3.76					
CC(C)C1=C2CC[C@]3(C)[C@H](CC[C@@H]4[C@H]5[C@H]6O[C@@]5(CCC6(C)C)CC[C@]43C)[C@@]2(C)C(=O)C1=O		3.60					
CC1(C)CC[C@]23CC[C@]4(C)[C@H](CC[C@@H]5[C@@]6(C)CCC(=O)C(C)(C)[C@@H]6CC[C@]54C)[C@H]2[C@H]1O3 [ALLOBETULONE]		3.60					
C=C(C)[C@@H]1CC[C@]2(CO)CC[C@]3(C)[C@H](CC[C@@H]4[C@@]5(C)CC[C@H](O)C(C)(C)[C@@H]5CC[C@]43C)[C@@H]12 [BETULIN]		3.60					
CC1(C)CC[C@]23CC[C@]4(C)[C@H](CC[C@@H]5[C@@]6(C)Cc7nccnc7C(C)(C)[C@@H]6CC[C@]54C)[C@H]2[C@H]1OC3		3.60					
